beta cell repl = MIN6 beta-cell proliferation induction; 330,000 tested, 0.29% active; proliferation, % at 10 µM; MIN6 cells proliferation, ATPlite luminescence, 48 h; cells starved in 0.2% serum; 100% = growth in 10% serum;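 active = compounds whose signal lies at least 3.5 SD above the mean of all wells on their plate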;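 note: 0% = DMSO-treated cells in low-serum medium and 100% = 10% serum control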
TLR4 MyD88 comp = inhibitors of human TLR4-MyD88 binding; O00206+Q99836; HeLa CL3-4 TLR4/MyD88 BLA complementation, FRET ratio; 200,000 tested, 0.18% active; inhibition, % at 8.4 µM; in the data active = inhibition above about 25%;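 note: 0% = vehicle and 100% = reference inhibitor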
TLR9-MyD88 inh = blocks human TLR9 binding to MyD88. CHO BLA complementation TLR9-MyD88, CCF4 FRET ratio. Q9NR96+Q99836. AID 504734. inhibition, % at 4.98 µM. 340,000 tested, 0.21% active;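 active = inhibition above the mean over all tested compounds plus 3 SD, cut at about 21% in these data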;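 note: 0% = DMSO only wells and 100% = clavulanate BLA inhibitor control wells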
NOD2-RIPK2 inh = blocks binding of human NOD2 to RIPK2. AID 624267. inhibition, % at 4.98 µM. 360,000 tested, 0.38% active. CHO BLA complementation NOD2-RIPK2, CCF4 ratio; in the data active = inhibition above about 21%;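 note: 0% = vehicle only and 100% = reference blocker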
MC4R antag cAMP = blocks human MC4R cAMP signaling. MC4R-expressing cells, MTII-stimulated cAMP, LANCE TR-FRET. P32245. inhibition, % at 6.5 µM. AID 540295. 360,000 tested, 0.48% active;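 active = inhibition above its plate's cutoff, the mean of tested wells on that plate plus 3 SD, cut at about 29% in these data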;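 note: 0% = Melanotan II alone and 100% = Melanotan II plus saturating MCL0020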
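Material: U2OS-MC4R stable cell line | Reagent: Melanotan II challenge after compound preincubation | Doses: One concentration, 6.5 µM nominal | Incubation: 30-min compound preincubation, 1-h Melanotan II challenge, 1-h detection, room temperature | Signal: TR-FRET cAMP assay | Replicates: One well per compound, no replicates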
MC4R ag barr = human MC4R agonism via beta-arrestin. P32245. U2OS MC4R beta-arrestin complementation, luminescence; percent of melanotan II response, DMSO zero. activation, % at 8.9 µM. 360,000 tested, 0.98% active;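 active = activation above a per-plate cutoff, the mean activation of sample wells on that plate plus 3 SD, cut at about 8% in these data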
U2OS cAMP counter = nonselective cAMP signaling inhibitor, MC4R antagonist counter-screen. 1,600 tested, 26% active. shares compounds with MC4R antag cAMP. AID 602193. inhibition, % at 6.5 µM. parental U2OS, forskolin cAMP, LANCE TR-FRET;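 active = mean inhibition over triplicates above the low-control well mean plus 3 SD, set per campaign, cut at about 13% in these data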;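 note: signal is single emission at 671 nm which falls as cellular cAMP rises; 0% = forskolin-stimulated wells and 100% = buffer without forskolin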
MC4R antag conf = human MC4R cAMP antagonism confirmation; shares compounds with MC4R antag cAMP; MC4R-expressing cells, MTII-stimulated cAMP, TR-FRET; inhibition, % at 6.5 µM; 1,600 tested, 27% active; AID 602195; in the data active = inhibition above about 29%;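 note: 0% = agonist stimulated wells alone and 100% = agonist stimulated wells plus saturating reference antagonist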
Active calls of the source: *; · = no result shown. An excerpt weighted towards active compounds, which were near 2.1% of everything screened.

SMILES	beta cell repl	TLR4 MyD88 comp	TLR9-MyD88 inh	NOD2-RIPK2 inh	MC4R antag cAMP	MC4R ag barr	U2OS cAMP counter	MC4R antag conf
COc1ccc(C(=O)c2[nH]c(N)c(C(=O)NCCc3c[nH]c4ccccc34)c2-c2ccccc2Br)cc1	·	·	·	0	·	·	·	·
COC(=O)c1c(NC(=O)/C=C/C(=O)O)sc(C)c1-c1ccc(C(C)C)cc1	-7	6	-7	-10	33*	0	1	-10
COc1ccc2oc(C)c(C(=O)c3ccc([N+](=O)[O-])cc3)c2c1	0	7	7	0	14	-2	·	·
CCOC(=O)CSc1nc(N)c(C#N)c(-c2cccs2)c1C#N	-2	4	-3	-3	4	-1	·	·
CCCCCCNC(=O)c1c(N)n(/N=C/c2ccco2)c2nc3ccccc3nc12	·	-2	·	·	·	·	·	·
COc1ccc(OCC(=O)N/N=C/C=C/c2ccccc2)cc1	-3	8	-7	4	0	2	·	·
NS(=O)(=O)c1ccc(NC(=S)N2CCN(Cc3ccc(Cl)c(Cl)c3)CC2)cc1	1	-7	·	-6	2	-1	·	·
O=C(NCCN1C(=O)S/C(=C\c2ccc(Cl)c(Cl)c2)C1=O)c1cnccn1	-2	5	-4	-1	6	1	·	·
Cc1cc(C(=O)COC(=O)C2=NN(c3ccccc3)C(=O)CC2)c(C)n1CC(F)(F)F	0	-7	-9	-1	30*	2	0	-6
O=C(c1cc2ccccc2o1)N1CCN(c2ccccn2)CC1	-4	·	5	2	1	-1	·	·
O=C(CSc1nccc(=O)[nH]1)NN(c1ccccc1)c1ccccc1	-3	-18	3	-13	29*	0	-6	-20
O=C(NCC(=O)N(CC1CCCO1)C(C(=O)NC1CCCCC1)c1ccc(F)cc1)c1ccco1 (centres undefined)	1	4	0	-12	4	-2	·	·
COc1cccc(NC(=O)CCN2C(=O)c3cccc([N+](=O)[O-])c3C2=O)c1	-3	·	0	-8	37*	-1	15*	34*
Cn1c(SCC(=O)NNC(=S)Nc2ccccc2)nnc1-c1ccccc1	-4	·	8	0	15	0	·	·
O=C(CN1CCc2ccccc2C1)Nc1ccccc1C(F)(F)F	0	·	-15	6	8	3	·	·
Cc1cc(=O)[nH]c(N/N=C/c2c(C)nn(-c3ccccc3)c2Cl)n1	2	·	-7	-7	22	1	·	·
O=C(c1nc2ccccn2c1CNCCn1ccc2ccccc21)N1CCOCC1	-1	·	6	-11	32*	4	-10	-21
COC(=O)CNC(c1ccccc1)c1cc(Br)ccc1NC(=O)CCN1CCOCC1 (centres undefined)	-6	5	0	-8	29*	2	6	-5
COc1ccc(NC(=S)Nc2ccc(F)cc2)cc1	-2	·	1	-12	16	0	·	·
COc1cc(-c2cc(NC(C)=O)c3ncc(-c4ccccc4)n3c2)cc(OC)c1OC	·	·	·	-1	24	4	·	·
O=c1cc(O)nc(SCc2ccccc2)n1-c1ccccc1	-2	6	-3	-2	2	-1	·	·
COc1ccc(NC(=O)Nc2ccccc2SC)c(OC)c1	-1	8	2	-13	34*	1	-3	-10
Cc1ccc(NC(=O)c2sc(Cl)nc2-c2ccccc2)cc1C	-4	-10	5	12	43*	5	16*	46*
Cc1ccc(-c2csc3nc(SCC(=O)Nc4ccc(Cl)c(C(=O)O)c4)[nH]c(=O)c23)cc1	-5	·	7	-17	14	-1	·	·
COc1ccc(C2NN=C(c3c[nH]c4ccccc34)C2O)cc1 (centres undefined)	-5	·	9	-13	18	1	·	·
SMILES	beta cell repl	TLR4 MyD88 comp	TLR9-MyD88 inh	NOD2-RIPK2 inh	MC4R antag cAMP	MC4R ag barr	U2OS cAMP counter	MC4R antag conf
COc1ccc(C(=O)/C=C/C(=O)N(CC(=O)NC2CCCCC2)Cc2ccccc2OC)c(O)c1	·	2	8	0	48*	-6	7	14
O=C(O)c1cc(-c2cccs2)nc2ccc(Br)cc12	-1	·	1	10	111*	-2	98*	153*
CC(CCc1ccccc1)NC(=O)COC(=O)c1ccc(S(C)(=O)=O)c([N+](=O)[O-])c1 (centres undefined)	-7	9	9	12	70*	-3	32*	55*
CC(=O)n1cc(N(C(=O)CCl)c2ccc(C)cc2)c2ccccc21	-4	·	5	4	46*	17*	-21	45*
Cc1cc(Oc2ccc(C)c(Cl)c2)nc(SCC(=O)c2ccccc2)n1	-6	-21	2	9	45*	2	23*	47*
COc1ccc(-c2cc(C(=O)NCc3ccco3)c3ccccc3n2)cc1	-2	·	3	6	-3	2	·	·
COC(=O)COc1cccc(NC(=O)C(c2ccccc2)c2ccccc2)c1	-2	·	1	-11	29*	2	7	15
COc1ccccc1CNC(=O)c1ccc(CS(=O)(=O)c2ccc(C)cc2)o1	5	·	2	10	2	-4	·	·
O=C(Nc1ccc(F)cc1)N[C@H]1CC[C@H](CCNS(=O)(=O)c2cccc(Cl)c2)O[C@@H]1CO	·	·	·	10	·	·	·	·
O=C(COC(=O)c1nc(Cl)c(Cl)c(Cl)c1Cl)c1ccc[nH]1	-8	·	4	12	39*	-3	11	37*
O=C(Nc1ccc(-c2nnc3n2CCCCC3)cc1)c1cc2ccccc2o1	0	-8	4	-4	6	-1	·	·
CCOc1ccc(-n2nc3c(=S)[nH]nc(C)c3c2C)cc1	0	0	-3	-8	92*	-1	55*	107*
Cc1cc(C)cc(-n2c(SCC(=O)Nc3cccc(S(=O)(=O)NC4=NCCCCC4)c3)nc3ccccc3c2=O)c1	0	-4	-10	-1	29*	2	2	4
CC1(c2ccc(F)cc2)OC(=O)c2c1ccc1ccccc21 (centres undefined)	·	·	10	3	8	0	·	·
CC(C)Cc1ccc(C(C)CC2=CCC(CN(C)C)C2=O)cc1 (centres undefined)	·	·	-4	-10	39*	7	2	46*
Cc1nc(N2CCC(C)CC2)c2c(C)c(C(=O)Nc3ccccc3C(F)(F)F)sc2n1	-6	-7	-2	-2	30*	2	2	18
